Data from ChEMBL document CHEMBL1132354, “Novel antidiabetic and hypolipidemic agents. 5. Hydroxyl versus benzyloxy containing chroman derivatives” (J Med Chem, 1999).

Columns and labels:
Rattus norvegicus [1] = assay: (§1) The AUC(0-t)value in female wistar rat at 100 mg/kg, p.o. dose; assay type: ADME, organism-based; parameters: dose 100 mg/kg, route oral; details: in vivo, po
Procedure, shortened: (§2)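 Wistar rats, 200–225 g, fasted 12 h with free access to water and fed 3 h after dosing. Single dose of 100 mg/kg p.o. given as a 0.5% CMC suspension. Retro-orbital blood, 0.4 mL, taken into heparinized tubes at several time points. Plasma drug measured by HPLC with fluorescence detection on a C18 column. Parameters from noncompartmental analysis, AUC by trapezoidal rule. Four rats per group, mean ± SD.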

[2] = The Cmax value in female wistar rat at 100 mg/kg, p.o. dose; assay type: ADME, organism-based; parameters: dose 100 mg/kg, route oral; details: in vivo, po; procedure, shortened: as §2
[3] = The Kel value in female wistar rat at 100 mg/kg, p.o. dose; assay type: ADME, organism-based; parameters: dose 100 mg/kg, route oral; details: in vivo, po; procedure, shortened: as §2
[4] = The half life value in female wistar rat at 100 mg/kg, p.o. dose; assay type: ADME, organism-based; parameters: dose 100 mg/kg, route oral; details: in vivo, po; procedure, shortened: as §2
Mus musculus [5] = assay: The compound was tested for percent reduction in plasma glucose after 6 days of treatment at a dose of 200 mg/kg/day (oral gavage) in mice; assay type: functional
Procedure, shortened: (§3)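 Male C57BL/KsJ-db/db mice, 8 weeks old, chow ad libitum, grouped by similar starting plasma glucose (n = 4–6 per group). Dosed orally by gavage in 0.5% CMC vehicle (10 mL/kg) daily for 6 days. Retro-orbital blood taken 1 h post-dose on days 0 and 6. Plasma glucose and triglyceride measured with kits. % reduction = {1−[(TT/OT)/(TC/OC)]}×100 versus vehicle controls, mean ± SE.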

Rattus norvegicus [6] = assay: (§4) The AUC(0-infinitive) value in female wistar rat at 100 mg/kg, p.o. dose; assay type: ADME, organism-based; parameters: time infinity, dose 100 mg/kg, route oral; details: in vivo, po; procedure, shortened: as §2
[7] = The Tmax value in female wistar rat at 100 mg/kg, p.o. dose; assay type: ADME, organism-based; parameters: dose 100 mg/kg, route oral; details: in vivo, po; procedure, shortened: as §2
Mus musculus [8] = assay: The compounds(21:4) were tested for percent reduction in plasma glucose after 6 days of treatment at 200 mg/kg/day(oral gavage) in mice; assay type: functional; procedure, shortened: as §3
Mus musculus [9] = assay: The compounds(3:7) were tested for percent reduction in plasma glucose after 6 days of treatment at 200 mg/kg/day(oral gavage) in mice; assay type: functional; procedure, shortened: as §3
Mus musculus [10] = assay: The compound was tested for percent reduction in plasma triglyceride after 6 days of treatment at 30 mg/kg/day in mice; assay type: functional; procedure, shortened: as §3
Mus musculus [11] = assay: The compound was tested for percent reduction in plasma glucose after 6 days of treatment at 30 mg/kg/day in mice; assay type: functional; procedure, shortened: as §3
Mus musculus [12] = assay: The compound was tested for percent reduction in plasma triglyceride after 6 days of treatment at a dose of 100 mg/kg/day (oral gavage) in mice; assay type: functional; procedure, shortened: as §3
[13] = target: T1, Peroxisome proliferator-activated receptor alpha (Homo sapiens) (UniProt Q07869); assay: Fold activation against Peroxisome proliferator activated receptor alpha (50 uM)
T1 sequence (whole entry): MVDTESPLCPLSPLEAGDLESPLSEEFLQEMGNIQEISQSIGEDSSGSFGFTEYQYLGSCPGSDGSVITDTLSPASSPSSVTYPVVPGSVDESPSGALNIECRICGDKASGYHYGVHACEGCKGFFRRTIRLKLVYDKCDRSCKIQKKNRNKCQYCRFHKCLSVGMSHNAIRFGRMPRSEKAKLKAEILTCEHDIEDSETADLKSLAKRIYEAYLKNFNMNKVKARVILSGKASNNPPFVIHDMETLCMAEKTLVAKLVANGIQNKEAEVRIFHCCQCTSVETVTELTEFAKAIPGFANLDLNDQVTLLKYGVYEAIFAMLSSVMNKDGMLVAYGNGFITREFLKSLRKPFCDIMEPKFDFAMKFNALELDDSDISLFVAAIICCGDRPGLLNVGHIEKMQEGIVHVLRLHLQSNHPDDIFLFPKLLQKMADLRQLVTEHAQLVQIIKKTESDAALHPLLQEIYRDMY
Procedure, shortened: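 GAL4 fusion of human PPARα LBD (aa 167–468) with a GAL4-response-element luciferase reporter, transiently transfected into HEK-293 cells. Cells kept in DMEM with 10% delipidated serum, seeded 43 h post-transfection, then treated at 50 μM. DMSO (1:1000) served as blank. Luciferase read as fold activation over untreated cells. Mean of three to four experiments.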

Rattus norvegicus [14] = assay: as §1; assay type: ADME, organism-based; parameters: dose 100 mg/kg, route oral; unit not given here; details: in vivo, po; procedure, shortened: as §2
Mus musculus [15] = assay: The compound was tested for percent reduction in plasma glucose after 6 days of treatment at a dose of 100 mg/kg/day (oral gavage) in mice; assay type: functional; procedure, shortened: as §3
Rattus norvegicus [16] = assay: as §4; assay type: ADME, organism-based; parameters: time infinity, dose 100 mg/kg, route oral; unit not given here; details: in vivo, po; procedure, shortened: as §2
[17] = The Cmax value in male wistar rat at 100 mg/kg, p.o. dose; assay type: ADME, organism-based; parameters: dose 100 mg/kg, route oral; details: in vivo, po; procedure, shortened: as §2
Mus musculus [18] = assay: The compound was tested for percent reduction in plasma triglyceride after 6 days of treatment at a dose of 200 mg/kg/day (oral gavage) in mice; assay type: functional; procedure, shortened: as §3
[19] = The half life value in male wistar rat at 100 mg/kg, p.o. dose; assay type: ADME, organism-based; parameters: dose 100 mg/kg, route oral; details: in vivo, po; procedure, shortened: as §2
Mus musculus [20] = assay: The compound was tested for percent reduction in plasma glucose after 6 days of treatment at a dose of 100 mg/kg/day in mice; assay type: functional; procedure, shortened: as §3
[21] = The Tmax value in male wistar rat at 100 mg/kg, p.o. dose; assay type: ADME, organism-based; parameters: dose 100 mg/kg, route oral; details: in vivo, po; procedure, shortened: as §2
Rattus norvegicus [22] = assay: The AUC(0-t)value in male wistar rat at 100 mg/kg, p.o. dose; assay type: ADME, organism-based; parameters: dose 100 mg/kg, route oral; details: in vivo, po; procedure, shortened: as §2
[23] = The Kel value in male wistar rat at 100 mg/kg, p.o. dose; assay type: ADME, organism-based; parameters: dose 100 mg/kg, route oral; details: in vivo, po; procedure, shortened: as §2
Rattus norvegicus [24] = assay: The AUC(0-infinitive) value in male wistar rat at 100 mg/kg, p.o. dose; assay type: ADME, organism-based; parameters: time infinity, dose 100 mg/kg, route oral; details: in vivo, po; procedure, shortened: as §2
Mus musculus [25] = assay: The compound was tested for percent reduction in plasma triglyceride after 6 days of treatment at 100 mg/kg/day in mice; assay type: functional; procedure, shortened: as §3
Mus musculus [26] = assay: The compound was tested for percent reduction in plasma triglyceride after 6 days of treatment at 30 mg/kg/day; assay type: functional; procedure, shortened: as §3
Rattus norvegicus [27] = assay: The AUC(0-t)value in female wistar rat at 100 mg/kg, p.o. dose […]; assay type: ADME, organism-based; parameters: dose 100 mg/kg, route oral; details: in vivo, po

Cc1c(C)c2c(c(C)c1OCc1ccccc1)CCC(C)(CN(C)CCOc1ccc(/C=C3\SC(=O)NC3=O)cc1)O2 (stereo not given)
AUC (Rattus norvegicus [1]): 27.47 µg/h/mL | Cmax [2]: 4120 ng/mL | k el [3]: 4.17e-05 s⁻¹ | half-life [4]: 292 min | Reduction (Mus musculus [5]): 45% | AUC (Rattus norvegicus [6]): 34.49 µg/h/mL | Tmax [7]: 3.25 h

Cc1c(C)c2c(c(C)c1OCc1ccccc1)CCC(C)(CN1CCC[C@@H](Oc3ccc(/C=C4\SC(=O)NC4=O)cc3)C1)O2.Cc1c(C)c2c(c(C)c1OCc1ccccc1)CCC(C)(CN1CCC[C@H]1COc1ccc(/C=C3\SC(=O)NC3=O)cc1)O2 (stereo not given in full)
Reduction (Mus musculus [8]): 52% | Reduction (Mus musculus [9]): 53%

Cc1c(C)c2c(c(C)c1OCc1ccccc1)CCC(C)(CN1CCC[C@H]1COc1ccc(/C=C3\SC(=O)[N-]C3=O)cc1)O2.[Na+] (stereo not given in full)
Reduction (Mus musculus [10]): 58% | Reduction (Mus musculus [11]): 8%

Cc1c(C)c2c(c(C)c1OCc1ccccc1)CCC(C)(COc1ccc(/C=C3\SC(=O)NC3=O)cc1)O2 (stereo not given)
Reduction (Mus musculus [12]): 38% | Cmax [2]: 1090 ng/mL | k el [3]: 1.94e-05 s⁻¹ | half-life [4]: 622 min | Fold activation [13]: 0.67 | Tmax [7]: 4.33 h | AUC (Rattus norvegicus [14]): 14.4 | Reduction (Mus musculus [15]): 39% | AUC (Rattus norvegicus [16]): 18.5

Cc1c(C)c2c(c(C)c1O)CCC(C)(COc1ccc(CC3SC(=O)NC3=O)cc1)O2 (stereo not given) [TROGLITAZONE]
Cmax [17]: 770 ng/mL | Reduction (Mus musculus [18]): 50% | half-life [19]: 234 min | Reduction (Mus musculus [20]): 26% | Tmax [21]: 2 h | AUC (Rattus norvegicus [22]): 5.09 µg/h/mL | Reduction (Mus musculus [5]): 24% | k el [23]: 5.28e-05 s⁻¹ | AUC (Rattus norvegicus [24]): 5.68 µg/h/mL

Cc1c(C)c2c(c(C)c1O)CCC(C)(CN1CCC[C@H]1COc1ccc(/C=C3\SC(=O)NC3=O)cc1)O2 (stereo not given in full)
Reduction (Mus musculus [25]): 36% | Reduction (Mus musculus [15]): 37%

Cc1c(C)c2c(c(C)c1OCc1ccccc1)CCC(C)(CN1CCC[C@H]1COc1ccc(/C=C3\SC(=O)NC3=O)cc1)O2 (stereo not given in full)
Reduction (Mus musculus [26]): 26% | Reduction (Mus musculus [11]): 41% | Reduction (Mus musculus [15]): 68%

Cc1c(C)c2c(c(C)c1O)CCC(C)(CN(C)CCOc1ccc(/C=C3\SC(=O)NC3=O)cc1)O2 (stereo not given)
AUC (Rattus norvegicus [27]): 44.2 µg/h/mL | Cmax [2]: 9920 ng/mL | k el [3]: 0.000106 s⁻¹ | Reduction (Mus musculus [5]): 36% | AUC (Rattus norvegicus [6]): 44.94 µg/h/mL | Tmax [7]: 1.38 h
